KCNK3 inh – human KCNK3 channel inhibition, primary screen | AID 602410 | actives 0.84% (n = 340,000) | CHO-KCNK3 thallium flux, FluxOR fluorescence; hits give low values | B-score at 10 µM;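 active = B-score under library mean minus 4 SD, starting fluorescence ratio at most library mean plus 5 SD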;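 also: more negative B-score means stronger inhibition of thallium flux through KCNK3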
KCNQ1 pot – human KCNQ1 channel potentiation or activation. P51787. CHO-K1 KCNQ1, thallium flux FluxOR fluorescence; hits give high values. B-score at 10 µM. actives 0.35% (n = 310,000);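 active = fluorescence ratio B-score, a plate-corrected score, at least three library SD, with initial intensity B-score within 5 SD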
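System: CHO-K1 cells stably expressing KCNQ1 / Medium: assay buffer for compound exposure, DMSO matched across wells / Reagent: thallium- and potassium-containing depolarizing buffer / Compound: one concentration, matched DMSO / Incubation: 20 min compound pretreatment at room temperature / Measured by: kinetic FluxOR fluorescence, 10 s baseline plus 110 s post-stimulus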
KCNK9 inh – human KCNK9 channel inhibition; Q9NPC2; HEK293 KCNK9, FluxOR thallium flux fluorescence; hits give low values; B-score at 10 µM; actives 1.2% (n = 310,000);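 active = ratio B-score over 3 SD below the library mean, with starting fluorescence within 5 SD of its mean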;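 also: negative B-score means less thallium flux so channel inhibition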
Target sequence (Q9NPC2 whole entry, looked up): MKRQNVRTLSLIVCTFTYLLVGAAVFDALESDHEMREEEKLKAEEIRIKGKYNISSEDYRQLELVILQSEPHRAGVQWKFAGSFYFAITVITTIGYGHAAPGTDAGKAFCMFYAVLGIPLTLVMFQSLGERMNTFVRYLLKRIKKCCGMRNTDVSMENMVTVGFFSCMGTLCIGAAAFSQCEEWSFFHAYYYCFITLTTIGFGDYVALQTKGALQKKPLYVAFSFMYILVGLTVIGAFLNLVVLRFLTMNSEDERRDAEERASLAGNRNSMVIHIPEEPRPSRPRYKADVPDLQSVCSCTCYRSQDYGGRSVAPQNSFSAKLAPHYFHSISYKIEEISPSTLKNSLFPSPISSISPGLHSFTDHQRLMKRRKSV
KCNQ1 inh – inhibitors of human KCNQ1 potassium channel; P51787; CHO-K1 KCNQ1, FluxOR thallium flux fluorescence; hits give high values; B-score at 10 µM; actives 1.3% (n = 310,000);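 active = compounds whose thallium flux B-score, printed positive for inhibition, exceeds three library SD while starting fluorescence stays within three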;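 also: channel opened by potassium depolarization with thallium stimulus after 20 min compound exposure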
hERG rescue – compounds protecting human hERG from proarrhythmic drug block. activation (rescue from dofetilide block), less the hit threshold, % at 10 µM. actives 0.51% (n = 310,000). Q12809. CHO-hERG, FluxOR thallium flux, dofetilide IC70 present. AID 1511;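 active = activation above the mean of controls blocked by dofetilide plus 5 SD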;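 also: thallium influx through hERG after potassium depolarization seen as dye fluorescence rise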
Starred values were filed as active, the others as inactive; i = inactive; nt = no result shown. Most compounds without a hit are left out; they make up all but 3.1% or so of the library.

SMILES | KCNK3 inh | KCNQ1 pot | KCNK9 inh | KCNQ1 inh | hERG rescue
O=C(COC(=O)c1c(F)cccc1F)Nc1ccc(N2CCCCC2)cc1 | i | nt | nt | nt | nt
COc1cccc(-c2cc(C(=O)Nc3ccc([N+](=O)[O-])cn3)c3ccccc3n2)c1 | i | i | -7.8* | i | -19
CCCCc1nc2ccccc2c(=O)n1NC(=O)c1c(O)c2c(n(CC(C)C)c1=O)CCCC2 | i | i | i | 6* | -4
COc1ccc2nc(NCc3ccc(OC)c(OC)c3OC)sc2c1 | i | nt | nt | nt | nt
Cc1cc(/C=N/n2cnnc2)c(C)n1-c1cc(Cl)ccc1Cl | i | 12* | i | i | -7
O=C(NC(=S)NCCC1=CCCCC1)c1ccco1 | i | 27* | i | i | 30*
Nc1c(-c2ccccc2)cnn1-c1cccc(Cl)c1 | i | i | -7* | i | -12
S=C(NCCc1ccccn1)Nc1cc(Cl)cc(Cl)c1 | i | i | i | 6* | -11
O=C(c1cccc(S(=O)(=O)NCc2ccc3c(c2)OCO3)c1)N1CCCC1 | i | nt | nt | nt | nt
CCC1CCCCN1C(=O)c1cccc(S(=O)(=O)Nc2cc(C(F)(F)F)ccc2Cl)c1 (stereo unspecified) | i | i | i | 7* | -15
Cc1cc(C2(O)C(=O)Nc3ccccc32)ccc1F (stereo unspecified) | i | i | i | i | -5
CCCCc1n[nH]c(=S)n1Cc1ccc(C)cc1 | i | i | -17* | i | -5
COc1ccc(C)cc1-n1c(=O)c2ccccc2c2ccccc2c1=O | i | i | -8* | i | -13
Oc1ccc(C=NN=C2c3ccccc3-c3ccccc32)c(O)c1 | -8.8* | nt | nt | nt | nt
CCOc1ccccc1NC(=S)NC(=O)c1ccco1 | i | 11* | i | i | 1
O=C(Nc1nnc(-c2ccco2)o1)c1ccc2ccccc2c1 | i | i | i | i | 6.8*
COc1cc(CN2CCNC(=O)C2CC(=O)NCCCC2CCCC2)cc(OC)c1 (stereo unspecified) | i | i | i | i | -11
CSc1ccccc1NC(=O)COC(=O)Cn1cc(C(F)(F)F)ccc1=O | i | nt | nt | nt | nt
O=C(NCc1ccccc1)c1ccc(NC(=O)C2CCCC2)cc1 | i | nt | nt | nt | nt
Cc1cc(C)c2nc(NC(=O)c3cc(C)on3)sc2c1 | i | 24* | i | i | -1
Cc1nn(C)c(C(=O)NC(=S)Nc2ccc([N+](=O)[O-])cc2)c1Cl | i | 34* | i | i | 43*
CCCCn1c(=O)c2ccccc2c2ccccc2c1=O | i | nt | nt | nt | nt
C=CCNC(=O)COC(=O)c1ccc(Cl)c(S(=O)(=O)N(Cc2ccccc2)c2ccccc2)c1 | i | i | i | 6* | -7
Cc1scc(C(=O)N2CCN(c3ccc(Cl)cc3)CC2)c1C | i | i | i | i | -20
O=C(Nc1ccc(OCC(=O)N2CCOCC2)cc1)c1ccccc1F | i | i | i | i | -5
SMILES | KCNK3 inh | KCNQ1 pot | KCNK9 inh | KCNQ1 inh | hERG rescue
NC(=O)COC(=O)c1ccc(Cl)c(S(=O)(=O)N(Cc2ccccc2)c2ccc(Cl)cc2)c1 | i | i | i | i | -8
CC(C)C[C@H]1CN=C(Nc2ccccc2)N1CCCC1CCCC1 | i | i | i | i | -18
O=C(COC(=O)C1=COCCO1)Nc1ccc([N+](=O)[O-])cc1C(F)(F)F | i | nt | nt | nt | nt
COC(=O)c1cc(NC(=O)c2cc(-c3ccc(C(F)(F)F)cc3)oc2C(F)(F)F)ccc1N1CCOCC1 | i | i | i | 8* | 2
C(#Cc1ccccc1)C[N+]1(CC#Cc2ccccc2)CCCCC1 | i | i | i | i | -13
CCCCNC(=S)NNC(=O)c1nn(C)c(C)c1Cl | i | 17* | i | i | -14
CC(C)(C)OC(=O)NNC1CC(=O)N(c2ccccc2F)C1=O (stereo unspecified) | i | i | i | i | -3
Cc1ccc(OCC(=O)NCCCNC(=O)c2cccnc2)cc1 | i | i | i | i | -4
COc1ccc2nc(NC(=O)c3ccccc3O)sc2c1 | i | i | i | i | -9
COc1cc2c(C#Cc3cccnc3)c(-c3ccsc3)oc(=O)c2cc1OC | i | nt | nt | nt | nt
Cn1c(=O)nc2n(Cc3ccccc3)c3ccccc3cc-2c1=O | i | 8* | i | i | -5
CCOc1ccccc1N=C1SCC(C)N1C(=O)C1CCN(c2ncnc3sc(C)c(C)c23)CC1 (stereo unspecified) | i | nt | nt | nt | nt
CCOC(=O)c1ccccc1NC(=O)Cn1c(-c2nonc2N)nc2ccccc21 | i | i | -7.6* | i | -17
COc1ccc(CC(=O)NNC(=O)c2ccncc2)cc1 | i | i | i | i | -9
COc1cccc(NC(=O)CN2C(=O)NC(C)(CC(C)C)C2=O)c1 (stereo unspecified) | i | i | i | i | -15
CC(C)(C)OC(=O)C[C@@H]1C/C=C\C[C@@H](CC(=O)N(CCO)Cc2ccccc2)C(=O)N[C@H](C(C)(C)C)COC1=O | i | nt | nt | nt | nt
CCOCC(=O)OCC(=O)Nc1cc(OC)c([N+](=O)[O-])cc1C | i | i | i | i | 4.9*
CC(C)COc1ccc(-c2nn(-c3ccccc3)cc2/C=C2/SC(=S)N(CC(=O)O)C2=O)cc1 | i | 8* | i | i | -5
O=C1CCC(/C=C/c2ccccc2)=NN1Cc1ccccc1 | i | i | i | i | -8
CCC(C(=O)NCCCN1CCN(CCCNC(=O)C(CC)c2ccccc2)CC1)c1ccccc1 (stereo unspecified) | i | i | i | i | 4.9*
O=C(COC(=O)c1c(F)cccc1Cl)NCC1CCCCC1 | i | nt | nt | nt | nt
Cc1ccc(S(=O)(=O)N(C)C)cc1NC(=S)NC(C)CCC(C)C (stereo unspecified) | i | i | i | i | -4
O=C(Nc1cc(Sc2ccccn2)cc([N+](=O)[O-])c1)c1cccc(F)c1 | i | i | i | i | -13
CN(Cc1c(C(=O)N(C)Cc2ccccc2)nc2ccccn12)CC1Cc2ccccc2O1 (stereo unspecified) | i | i | i | i | -13
COc1ccc(OC)c(C(=O)c2coc3cc(Br)c(O)c(Br)c23)c1 | i | i | -7.6* | i | -7
COC(=O)c1ccccc1NC(=O)c1cc([N+](=O)[O-])nn1Cc1ccccc1 | i | i | i | i | -8
CC(=O)NNC(=O)c1sc(=S)n2c1[nH]c(=O)c1sccc12 | i | i | i | i | -10
COc1ccc(/C=C/C(=O)N2c3ccccc3Sc3ccc(C(F)(F)F)cc32)cc1 | i | i | -7.3* | i | -11
Cc1cccc(N/C(N)=N/c2nc(CSc3ccc(Cl)cc3)cc(=O)[nH]2)c1 | nt | i | i | i | -12
O=C1c2ccccc2C2(c3cc(C(F)(F)F)cc(C(F)(F)F)c3)NCCN12 (stereo unspecified) | i | 14* | i | i | -8

Source: PubChem BioAssay
